Experimental data as given in ChEMBL document CHEMBL1136237, “2-piperidin-4-yl-benzimidazoles with broad spectrum antibacterial activities” (2003).
In brackets after ≈: the same amount, converted by molar mass.

Key:
[1] = system: Escherichia coli; assay: Antibacterial activity determined against Escherichia coli; type: functional
Procedure, shortened: (§1)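 Broth microdilution: an overnight-culture bacterial suspension was added to compound in 2.5% DMSO in water, giving a final inoculum of about 10^2–10^3 CFU/well. Plates were incubated 20–24 h at 37 °C, and growth relative to a no-compound control was read as A595. MIC was given as a range: complete inhibition at the upper concentration, viable cells at the lower.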

[2] = Inhibition of bacterial transcription/translation
[3] = system: Staphylococcus aureus; assay: Antibacterial activity determined against Staphylococcus aureus; type: functional; procedure, shortened: as §1
[4] = system: Enterococcus faecalis; assay: Antibacterial activity determined against Enterococcus faecalis ATCC 828; type: functional; procedure, shortened: as §1
[5] = system: Staphylococcus aureus; assay: Antibacterial activity determined against gram-positive Staphylococcus aureus 13709; type: functional; procedure, shortened: as §1
[6] = system: Enterococcus hirae; assay: Antibacterial activity determined against gram-positive Enterococcus hirae 29212; type: functional; procedure, shortened: as §1
[7] = system: Proteus vulgaris; assay: Antibacterial activity determined against gram-negativeP. vulgaris 8427; type: functional; procedure, shortened: as §1
[8] = system: Pseudomonas aeruginosa; assay: Antibacterial activity determined against gram-negativeP. aeruginosa 25416; type: functional; procedure, shortened: as §1
[9] = system: Enterococcus faecium; assay: Antibacterial activity determined against Enterococcus faecium ATCC 6569; type: functional; procedure, shortened: as §1
[10] = system: Enterococcus faecium; assay: Antibacterial activity determined against Enterococcus faecium ATCC 882; type: functional; procedure, shortened: as §1
[11] = system: Enterococcus faecalis; assay: Antibacterial activity determined against Enterococcus faecalis ATCC 49757; type: functional; procedure, shortened: as §1
[12] = system: Enterococcus faecalis; assay: Antibacterial activity determined against Enterococcus faecalis ATCC 4200; type: functional; procedure, shortened: as §1
[13] = system: Escherichia coli; assay: Antibacterial activity determined against gram-negativeE. coli 25922; type: functional; procedure, shortened: as §1
[14] = system: Candida albicans; assay: Antifungal activity determined against Candida albicans 10231; type: functional
Procedure, shortened: as §1, with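 “Candida albicans:” for “Broth microdilution:”, “yeast” for “bacterial”, “40–48” for “20–24”, “25” for “37”, “versus” for “relative to”, “higher” for “upper”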

[15] = system: Enterococcus faecalis; assay: Antibacterial activity determined against Enterococcus faecalis ATCC 23241; type: functional; procedure, shortened: as §1
[16] = system: Streptococcus pneumoniae; assay: Antibacterial activity determined against gram-positive Streptococcus pneumoniae 6303; type: functional; procedure, shortened: as §1
[17] = system: Enterococcus faecalis; assay: Antibacterial activity determined against Enterococcus faecalis ATCC 11823; type: functional; procedure, shortened: as §1
[18] = system: Streptococcus pyogenes; assay: Antibacterial activity determined against gram-positive Streptococcus pyogenes 49399; type: functional; procedure, shortened: as §1
[19] = system: Klebsiella pneumoniae; assay: Antibacterial activity determined against gram-negativeK. pneumoniae 13383; type: functional; procedure, shortened: as §1
[20] = system: Candida albicans; assay: Antibacterial activity determined against Candida albicans 10231; type: functional
Procedure, shortened: as §1, with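 “Candida albicans:” for “Broth microdilution:”, “yeast” for “bacterial”, “40–48” for “20–24”, “25” for “37”, “versus” for “relative to”, “higher” for “upper”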

SMILES	MIC [1]	IC50 [2]	MIC [3]	MIC [4]	MIC [5]	MIC [6]	MIC [7]	MIC [8]	MIC [9]	MIC [10]	MIC [11]	MIC [12]	MIC [13]	MIC [14]	MIC [15]	MIC [16]	MIC [17]	MIC [18]	MIC [19]	MIC [20]
CCn1c(C2CCNCC2)nc2cc(Cl)c(Cl)cc21	> 100 µM	> 100 µM	> 100 µM	–	–	–	–	–	–	–	–	–	–	–	–	–	–	–	–	–
O=[N+]([O-])c1ccc(Cn2c(C3CCNCC3)nc3cc(Cl)c(Cl)cc32)cc1	> 100 µM	> 100 µM	50 µM (≈ 20.3 µg/mL)	–	–	–	–	–	–	–	–	–	–	–	–	–	–	–	–	–
CCCCCNCc1ccc(Cn2c(C3CCNCC3)nc3cc(Cl)c(Cl)cc32)cc1	12 µM (≈ 5.51 µg/mL)	> 100 µM	6 µM (≈ 2.76 µg/mL)	6 µM (≈ 2.76 µg/mL)	6 µM (≈ 2.76 µg/mL)	1 µM (≈ 0.459 µg/mL)	25 µM (≈ 11.5 µg/mL)	25 µM (≈ 11.5 µg/mL)	3 µM (≈ 1.38 µg/mL)	6 µM (≈ 2.76 µg/mL)	6 µM (≈ 2.76 µg/mL)	6 µM (≈ 2.76 µg/mL)	12 µM (≈ 5.51 µg/mL)	50 µM (≈ 23 µg/mL)	6 µM (≈ 2.76 µg/mL)	12 µM (≈ 5.51 µg/mL)	3 µM (≈ 1.38 µg/mL)	3 µM (≈ 1.38 µg/mL)	6 µM (≈ 2.76 µg/mL)	–
NCCN(CCN)CCNCc1ccc(Cn2c(C3CCNCC3)nc3cc(Cl)c(Cl)cc32)cc1	12 µM (≈ 6.22 µg/mL)	10 µM	3 µM (≈ 1.56 µg/mL)	–	3 µM (≈ 1.56 µg/mL)	3 µM (≈ 1.56 µg/mL)	25 µM (≈ 13 µg/mL)	12 µM (≈ 6.22 µg/mL)	–	–	–	–	12 µM (≈ 6.22 µg/mL)	> 100 µM	–	6 µM (≈ 3.11 µg/mL)	–	3 µM (≈ 1.56 µg/mL)	12 µM (≈ 6.22 µg/mL)	–
Clc1cc2nc(C3CCNCC3)[nH]c2cc1Cl	> 100 µM	> 100 µM	> 100 µM	–	–	–	–	–	–	–	–	–	–	–	–	–	–	–	–	–
Clc1cc2nc(C3CCNCC3)n(Cc3ccc(CN4CCCNCC4)cc3)c2cc1Cl	12 µM (≈ 5.67 µg/mL)	> 100 µM	6 µM (≈ 2.83 µg/mL)	12 µM (≈ 5.67 µg/mL)	6 µM (≈ 2.83 µg/mL)	3 µM (≈ 1.42 µg/mL)	25 µM (≈ 11.8 µg/mL)	25 µM (≈ 11.8 µg/mL)	6 µM (≈ 2.83 µg/mL)	12 µM (≈ 5.67 µg/mL)	6 µM (≈ 2.83 µg/mL)	12 µM (≈ 5.67 µg/mL)	12 µM (≈ 5.67 µg/mL)	> 100 µM	12 µM (≈ 5.67 µg/mL)	12 µM (≈ 5.67 µg/mL)	12 µM (≈ 5.67 µg/mL)	6 µM (≈ 2.83 µg/mL)	12 µM (≈ 5.67 µg/mL)	–
Clc1cc2nc(C3CCNCC3)n(Cc3ccc(CNC4CCNCC4)cc3)c2cc1Cl	12 µM (≈ 5.67 µg/mL)	> 100 µM	6 µM (≈ 2.83 µg/mL)	12 µM (≈ 5.67 µg/mL)	6 µM (≈ 2.83 µg/mL)	3 µM (≈ 1.42 µg/mL)	25 µM (≈ 11.8 µg/mL)	12 µM (≈ 5.67 µg/mL)	12 µM (≈ 5.67 µg/mL)	12 µM (≈ 5.67 µg/mL)	12 µM (≈ 5.67 µg/mL)	12 µM (≈ 5.67 µg/mL)	12 µM (≈ 5.67 µg/mL)	–	12 µM (≈ 5.67 µg/mL)	12 µM (≈ 5.67 µg/mL)	12 µM (≈ 5.67 µg/mL)	6 µM (≈ 2.83 µg/mL)	12 µM (≈ 5.67 µg/mL)	50 µM (≈ 23.6 µg/mL)
Clc1cc2nc(C3CCNCC3)n(Cc3ccc(CBr)cc3)c2cc1Cl	> 100 µM	> 100 µM	> 100 µM	–	–	–	–	–	–	–	–	–	–	–	–	–	–	–	–	–
NCCCCCCNCc1ccc(Cn2c(C3CCNCC3)nc3cc(Cl)c(Cl)cc32)cc1	12 µM (≈ 5.86 µg/mL)	> 100 µM	6 µM (≈ 2.93 µg/mL)	–	6 µM (≈ 2.93 µg/mL)	1 µM (≈ 0.489 µg/mL)	25 µM (≈ 12.2 µg/mL)	25 µM (≈ 12.2 µg/mL)	–	–	–	–	12 µM (≈ 5.86 µg/mL)	> 100 µM	–	12 µM (≈ 5.86 µg/mL)	–	3 µM (≈ 1.47 µg/mL)	12 µM (≈ 5.86 µg/mL)	–
Clc1cc2nc(C3CCNCC3)n(Cc3ccc(CNCCc4c[nH]cn4)cc3)c2cc1Cl	12 µM (≈ 5.8 µg/mL)	25 µM	6 µM (≈ 2.9 µg/mL)	–	6 µM (≈ 2.9 µg/mL)	3 µM (≈ 1.45 µg/mL)	25 µM (≈ 12.1 µg/mL)	25 µM (≈ 12.1 µg/mL)	–	–	–	–	12 µM (≈ 5.8 µg/mL)	> 100 µM	–	12 µM (≈ 5.8 µg/mL)	–	6 µM (≈ 2.9 µg/mL)	12 µM (≈ 5.8 µg/mL)	–
O=C(O)c1cn(C2CC2)c2cc(N3CCNCC3)c(F)cc2c1=O [CIPROFLOXACIN]	0.75 µM (≈ 0.249 µg/mL)	> 100 µM	0.75 µM (≈ 0.249 µg/mL)	–	–	–	–	–	–	–	–	–	–	–	–	–	–	–	–	–
NC1CCN(Cc2ccc(Cn3c(C4CCNCC4)nc4cc(Cl)c(Cl)cc43)cc2)CC1	50 µM (≈ 23.6 µg/mL)	60 µM	6 µM (≈ 2.83 µg/mL)	12 µM (≈ 5.67 µg/mL)	6 µM (≈ 2.83 µg/mL)	3 µM (≈ 1.42 µg/mL)	25 µM (≈ 11.8 µg/mL)	12 µM (≈ 5.67 µg/mL)	6 µM (≈ 2.83 µg/mL)	12 µM (≈ 5.67 µg/mL)	12 µM (≈ 5.67 µg/mL)	12 µM (≈ 5.67 µg/mL)	50 µM (≈ 23.6 µg/mL)	50 µM (≈ 23.6 µg/mL)	12 µM (≈ 5.67 µg/mL)	25 µM (≈ 11.8 µg/mL)	12 µM (≈ 5.67 µg/mL)	6 µM (≈ 2.83 µg/mL)	25 µM (≈ 11.8 µg/mL)	–
Clc1cc2nc(C3CCNCC3)n(Cc3ccc(Cn4cncn4)cc3)c2cc1Cl	12 µM (≈ 5.3 µg/mL)	> 100 µM	12 µM (≈ 5.3 µg/mL)	–	–	–	–	–	–	–	–	–	–	–	–	–	–	–	–	–
